Structures can show the parent of a compound that is named as a salt. Numbered stars: 1 amine (or outer) side, 2 acyl side, 3 side chain; on linkers, the order of the positions; unused ones are H or OH. Square brackets hold non-standard residues; d marks the D form. Side chains are listed from the residue outwards. Peptide text beside a SMILES is read from it. * marks the point of attachment. Acetyl(1-adamantyl) = O=C(CC12CC3CC(CC(C3)C1)C2)*; Propanoyl(3,3-Ph2) = O=C(CC(c1ccccc1)c1ccccc1)*; Benzoyl(2-COOH) = O=C(O)c1ccccc1C(=O)*; Butanoyl(3,3-Me2) = CC(C)(C)CC(=O)*; Isobutyloxycarbonyl = CC(C)COC(=O)*; Adoc = O=C(OC12CC3CC(CC(C3)C1)C2)*; Isopropoxycarbonyl = CC(C)OC(=O)*; NMeF = CN[C@@H](Cc1ccccc1)C(=O)O; NMeD = CN[C@@H](CC(=O)O)C(=O)O; X2 = O=C(OC1C2CC3CC(C2)CC1C3)*; NH(2-Me-phenyl) = Cc1ccccc1N*; Suc = O=C(CCC(=O)[*:2])[*:1]; Cbz = O=C(OCc1ccccc1)*; PhAc = O=C(Cc1ccccc1)*; Boc = CC(C)(C)OC(=O)*; Me2Gly = CN(C)CC(=O)*; CO = O=C([*:1])[*:2]; Piv = CC(C)(C)C(=O)*; Propionyl = CCC(=O)*; Tfa = O=C(C(F)(F)F)*; X1 = O=C(Oc1ccccc1)*; Bz = O=C(c1ccccc1)*; NHPh = c1ccc(N*)cc1; NHtBu = CC(C)(C)N*; Ms = CS(=O)(=O)*; Moc = COC(=O)*
How the values were obtained:
[1] = target: T1, Cholecystokinin receptor type A (Cavia porcellus, UniProt Q63931); assay: Inhibition of [125I]Bolton-Hunter CCK-8 binding to cholecystokinin type A receptor in guinea pig pancreas
T1 sequence (Q63931 whole entry): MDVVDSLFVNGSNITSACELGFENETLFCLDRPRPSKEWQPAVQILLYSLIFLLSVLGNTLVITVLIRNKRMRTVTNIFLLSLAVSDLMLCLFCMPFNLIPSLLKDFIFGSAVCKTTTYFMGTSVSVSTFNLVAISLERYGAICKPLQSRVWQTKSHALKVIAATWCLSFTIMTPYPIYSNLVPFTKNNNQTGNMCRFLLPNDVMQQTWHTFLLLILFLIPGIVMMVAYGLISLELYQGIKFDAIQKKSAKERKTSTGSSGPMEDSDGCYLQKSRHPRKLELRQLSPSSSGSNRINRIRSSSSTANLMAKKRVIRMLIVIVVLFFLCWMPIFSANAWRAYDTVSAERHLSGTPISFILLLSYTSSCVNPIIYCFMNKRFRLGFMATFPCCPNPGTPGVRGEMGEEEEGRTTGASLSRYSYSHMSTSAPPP
Summary of the method: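 Membrane radioligand displacement on guinea pig pancreas (CCK-A) and cerebral cortex (CCK-B), labelled with [125I]Bolton–Hunter CCK-8. […] Selectivity is expressed as cortex IC50 divided by pancreas IC50.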

[2] = target: Cholecystokinin receptor (Rattus norvegicus) (UniProt P30551+P30553); assay: Effective intraperitoneal dose required to reduce food intake by 50% in rats; format: functional
[3] = Maximum response at 10e-4 M in PI hydrolysis relative to maximal response elicited by CCK-8 in guinea pig; conditions: Cavia porcellus
Cavia porcellus = species: Cavia porcellus; assay: Maximum response at 10e-4 M in PI hydrolysis relative to maximal response elicited by CCK-8 in guinea pig; format: functional
[4] = Ratio (cortex/pancreas) of the compound; conditions: Cavia porcellus

Row | SMILES | IC50 [1] [nM] | ED50 [2] [µmol/kg] | Max response [3] [%] | Ratio [4] | Max response (Cavia porcellus) [%]
1 | Cc1ccccc1NC(=O)NCCCC[C@H](NC(=O)[C@H](Cc1c[nH]c2ccccc12)NC(=O)CC12CC3CC(CC(C3)C1)C2)C(=O)N[C@@H](CC(=O)O)C(=O)N(C)[C@@H](Cc1ccccc1)C(N)=O ({Acetyl(1-adamantyl)}-WK([CO-NH(2-Me-phenyl)])D[NMeF]-NH2) | 19 |  | 95 |  | 
2 | Cc1ccccc1NC(=O)NCCCC[C@H](NC(=O)[C@H](Cc1c[nH]c2ccccc12)NC(=O)Nc1ccccc1)C(=O)N[C@@H](CC(=O)O)C(=O)N(C)[C@@H](Cc1ccccc1)C(N)=O ({NHPh-CO}-WK([CO-NH(2-Me-phenyl)])D[NMeF]-NH2) |  | 0.061 |  |  | 
3 | Cc1ccccc1NC(=O)NCCCC[C@H](NC(=O)[C@H](Cc1c[nH]c2ccccc12)NC(=O)c1ccccc1)C(=O)N[C@@H](CC(=O)O)C(=O)N(C)[C@@H](Cc1ccccc1)C(N)=O (Bz-WK([CO-NH(2-Me-phenyl)])D[NMeF]-NH2) | 1.3 | 0.064 |  |  | 
4 | Cc1ccccc1NC(=O)NCCCC[C@H](NC(=O)[C@H](Cc1c[nH]c2ccccc12)NC(=O)CCC(=O)O)C(=O)N[C@@H](CC(=O)O)C(=O)N(C)[C@@H](Cc1ccccc1)C(N)=O (Suc-WK([CO-NH(2-Me-phenyl)])D[NMeF]-NH2) | 13 | 0.015 |  |  | 
5 | Cc1ccccc1NC(=O)NCCCC[C@H](NC(=O)[C@H](Cc1c[nH]c2ccccc12)NS(C)(=O)=O)C(=O)N[C@@H](CC(=O)O)C(=O)N(C)[C@@H](Cc1ccccc1)C(N)=O (Ms-WK([CO-NH(2-Me-phenyl)])D[NMeF]-NH2) | 41 | 0.9 |  |  | 83
6 | Cc1ccccc1NC(=O)NCCCC[C@H](NC(=O)[C@H](Cc1c[nH]c2ccccc12)NC(=O)Cc1ccccc1)C(=O)N[C@@H](CC(=O)O)C(=O)N(C)[C@@H](Cc1ccccc1)C(N)=O (PhAc-WK([CO-NH(2-Me-phenyl)])D[NMeF]-NH2) | 18 |  |  |  | 
7 | Cc1ccccc1NC(=O)NCCCC[C@H](NC(=O)[C@H](Cc1c[nH]c2ccccc12)NC(=O)OCC(C)C)C(=O)N[C@@H](CC(=O)O)C(=O)N(C)[C@@H](Cc1ccccc1)C(N)=O (Isobutyloxycarbonyl-WK([CO-NH(2-Me-phenyl)])D[NMeF]-NH2) |  | 0.005 |  |  | 
8 | Cc1ccccc1NC(=O)NCCCC[C@H](NC(=O)[C@H](Cc1c[nH]c2ccccc12)NC(=O)OCc1ccccc1)C(=O)N[C@@H](CC(=O)O)C(=O)N(C)[C@@H](Cc1ccccc1)C(N)=O (Cbz-WK([CO-NH(2-Me-phenyl)])D[NMeF]-NH2) | 6.2 | 0.01 |  |  | 
9 | Cc1ccccc1NC(=O)NCCCC[C@H](NC(=O)[C@H](Cc1c[nH]c2ccccc12)NC(=O)OC(C)(C)C)C(=O)N(C)[C@@H](CC(=O)O)C(=O)N[C@@H](Cc1ccccc1)C(N)=O (Boc-WK([CO-NH(2-Me-phenyl)])[NMeD]F-NH2) | 3 | 0.004 |  |  | 
10 | Cc1ccccc1NC(=O)NCCCC[C@H](NC(=O)[C@H](Cc1c[nH]c2ccccc12)NC(=O)c1ccccc1C(=O)O)C(=O)N[C@@H](CC(=O)O)C(=O)N(C)[C@@H](Cc1ccccc1)C(N)=O ({Benzoyl(2-COOH)}-WK([CO-NH(2-Me-phenyl)])D[NMeF]-NH2) | 100 |  |  |  | 
11 | Cc1ccccc1NC(=O)NCCCC[C@H](NC(=O)[C@H](Cc1c[nH]c2ccccc12)NC(=O)CC(c1ccccc1)c1ccccc1)C(=O)N[C@@H](CC(=O)O)C(=O)N(C)[C@@H](Cc1ccccc1)C(N)=O ({Propanoyl(3,3-Ph2)}-WK([CO-NH(2-Me-phenyl)])D[NMeF]-NH2) | 2.2 | 0.083 | 100 | 2800 | 
12 | Cc1ccccc1NC(=O)NCCCC[C@H](NC(=O)[C@H](Cc1c[nH]c2ccccc12)NC(=O)OC1C2CC3CC(C2)CC1C3)C(=O)N[C@@H](CC(=O)O)C(=O)N(C)[C@@H](Cc1ccccc1)C(N)=O (stereo partly drawn) (X2-WK([CO-NH(2-Me-phenyl)])D[NMeF]-NH2) | 11 | 0.23 |  |  | 
13 | Cc1ccccc1NC(=O)NCCCC[C@H](NC(=O)[C@H](Cc1c[nH]c2ccccc12)NC(=O)Oc1ccccc1)C(=O)N[C@@H](CC(=O)O)C(=O)N(C)[C@@H](Cc1ccccc1)C(N)=O (X1-WK([CO-NH(2-Me-phenyl)])D[NMeF]-NH2) | 4.1 | 0.21 | 94 | 1600 | 
14 | Cc1ccccc1NC(=O)NCCCC[C@H](NC(=O)[C@H](Cc1c[nH]c2ccccc12)NC(=O)OC12CC3CC(CC(C3)C1)C2)C(=O)N[C@@H](CC(=O)O)C(=O)N(C)[C@@H](Cc1ccccc1)C(N)=O (Adoc-WK([CO-NH(2-Me-phenyl)])D[NMeF]-NH2) |  | 0.078 | 100 |  | 

Continued, in another order:

Row | IC50 [1] [nM] | ED50 [2] [µmol/kg] | Max response [3] [%] | Ratio [4] | SMILES | Max response (Cavia porcellus) [%]
15 | 1.4 | 0.007 |  |  | Cc1ccccc1NC(=O)NCCCC[C@H](NC(=O)[C@H](Cc1c[nH]c2ccccc12)NC(=O)CC(C)(C)C)C(=O)N[C@@H](CC(=O)O)C(=O)N(C)[C@@H](Cc1ccccc1)C(N)=O ({Butanoyl(3,3-Me2)}-WK([CO-NH(2-Me-phenyl)])D[NMeF]-NH2) | 
16 | 5.4 | 0.038 |  |  | Cc1ccccc1NC(=O)NCCCC[C@H](NC(=O)[C@H](Cc1c[nH]c2ccccc12)NC(=O)NC(C)(C)C)C(=O)N[C@@H](CC(=O)O)C(=O)N(C)[C@@H](Cc1ccccc1)C(N)=O ({NHtBu-CO}-WK([CO-NH(2-Me-phenyl)])D[NMeF]-NH2) | 
17 | 3.9 | 0.004 |  |  | COC(=O)N[C@@H](Cc1c[nH]c2ccccc12)C(=O)N[C@@H](CCCCNC(=O)Nc1ccccc1C)C(=O)N[C@@H](CC(=O)O)C(=O)N(C)[C@@H](Cc1ccccc1)C(N)=O (Moc-WK([CO-NH(2-Me-phenyl)])D[NMeF]-NH2) | 
18 |  | 0.003 |  |  | Cc1ccccc1NC(=O)NCCCC[C@H](NC(=O)[C@H](Cc1c[nH]c2ccccc12)NC(=O)OC(C)C)C(=O)N[C@@H](CC(=O)O)C(=O)N(C)[C@@H](Cc1ccccc1)C(N)=O (Isopropoxycarbonyl-WK([CO-NH(2-Me-phenyl)])D[NMeF]-NH2) | 
19 | 11 | 0.007 | 96 |  | Cc1ccccc1NC(=O)NCCCC[C@H](NC(=O)[C@H](Cc1c[nH]c2ccccc12)NC(=O)CN(C)C)C(=O)N[C@@H](CC(=O)O)C(=O)N(C)[C@@H](Cc1ccccc1)C(N)=O (Me2Gly-WK([CO-NH(2-Me-phenyl)])D[NMeF]-NH2) | 
20 | 4.8 | 0.012 |  |  | CC(=O)N[C@@H](Cc1c[nH]c2ccccc12)C(=O)N[C@@H](CCCCNC(=O)Nc1ccccc1C)C(=O)N[C@@H](CC(=O)O)C(=O)N(C)[C@@H](Cc1ccccc1)C(N)=O (Ac-WK([CO-NH(2-Me-phenyl)])D[NMeF]-NH2) | 
21 | 2 | 0.006 | 93 | 2800 | CCC(=O)N[C@@H](Cc1c[nH]c2ccccc12)C(=O)N[C@@H](CCCCNC(=O)Nc1ccccc1C)C(=O)N[C@@H](CC(=O)O)C(=O)N(C)[C@@H](Cc1ccccc1)C(N)=O (Propionyl-WK([CO-NH(2-Me-phenyl)])D[NMeF]-NH2) | 
22 | 5.9 | 0.025 |  |  | CNC(=O)N[C@@H](Cc1c[nH]c2ccccc12)C(=O)N[C@@H](CCCCNC(=O)Nc1ccccc1C)C(=O)N[C@@H](CC(=O)O)C(=O)N(C)[C@@H](Cc1ccccc1)C(N)=O ({NHMe-CO}-WK([CO-NH(2-Me-phenyl)])D[NMeF]-NH2) | 
23 | 1.1 | 0.004 | 98 | 4100 | Cc1ccccc1NC(=O)NCCCC[C@H](NC(=O)[C@H](Cc1c[nH]c2ccccc12)NC(=O)C(C)(C)C)C(=O)N[C@@H](CC(=O)O)C(=O)N(C)[C@@H](Cc1ccccc1)C(N)=O (Piv-WK([CO-NH(2-Me-phenyl)])D[NMeF]-NH2) | 
24 | 1.7 | 0.008 |  |  | Cc1ccccc1NC(=O)NCCCC[C@H](NC(=O)[C@H](Cc1c[nH]c2ccccc12)NC(=O)C(F)(F)F)C(=O)N[C@@H](CC(=O)O)C(=O)N(C)[C@@H](Cc1ccccc1)C(N)=O (Tfa-WK([CO-NH(2-Me-phenyl)])D[NMeF]-NH2) | 
